Tests used:
B16 [1] = experiment: Tumor Growth Inhibitory effect (TGIR) on mice subcutaneously inoculated with B16 cells (chemotherapeutic agent, mitomycin C (MMC)); type: functional, Mus musculus; design: concentration or dose not given beside the values
In short: (§1)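 Groups of six female BDF1 mice received B16 melanoma (1 × 10^6 cells/mouse) s.c. on day 0. AGL analogues were given i.v. at 100 μg/kg on days 1, 5 and 9, and MMC at 5 mg/kg i.p. on day 1; controls were untreated. Tumor volume (length × width × height/2, by callipers) was read on days 8, 12, 16 and 20. TGIR = [1 − mean test volume/mean control volume] × 100, and the maximum value is reported.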

B16 [2] = experiment: Tumor Growth Inhibitory effect (TGIR) on mice subcutaneously inoculated with B16 cells (compound alone (single)); type: functional, Mus musculus; design: concentration or dose not given beside the values; in short: as §1
B16 [3] = experiment: Tumor Growth Inhibitory effect (TGIR) on mice subcutaneously inoculated with B16 cells (compound plus MMC); type: functional, Mus musculus; design: concentration or dose not given beside the values; in short: as §1
Mus musculus [4] = organism: Mus musculus; experiment: Lymphocyte Proliferation Stimulatory effect was tested on mouse spleen cells and evaluated for at 6 h [3H]TdR (tritium-thymidine) pulse and uptake into cells at 1 ng/mL; type: functional
In short: (§2)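 BALB/c spleen cells (2 × 10^5 cells/well, no stimulator cells) were cultured in 10% FCS RPMI 1640 with compound at 37 °C in 5% CO2 for 2–3 days. A 6 h [3H]TdR pulse followed, and uptake was counted by liquid scintillation. Run in triplicate.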

Mus musculus [5] = organism: Mus musculus; experiment: Lymphocyte Proliferation Stimulatory effect was tested on mouse spleen cells and evaluated for at 6 h [3H]TdR (tritium-thymidine) pulse and uptake into cells at 10 ng/mL; type: functional; in short: as §2
Mus musculus [6] = organism: Mus musculus; experiment: Lymphocyte Proliferation Stimulatory effect was tested on mouse spleen cells and evaluated for at 6 h [3H]TdR (tritium-thymidine) pulse and uptake into cells at 100 ng/mL; type: functional; in short: as §2
Homo sapiens [7] = organism: Homo sapiens; experiment: Lymphocyte Proliferation Stimulatory effect on human umbilical cord blood at 100 ng/mL and measured for [3H]TdR (tritium-thymidine) uptake (percent of control); type: functional
In short: (§3)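 Mononuclear cells were isolated from human peripheral blood or umbilical cord blood and plated at 1 × 10^5 cells/well in RPMI 1640 with 10% autologous plasma, with compound. After 4 days of incubation, a 6 h [3H]TdR pulse was given and uptake was counted by scintillation. Run in triplicate.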

Homo sapiens [8] = organism: Homo sapiens; experiment: Lymphocyte Proliferation Stimulatory effect on human umbilical cord blood at 1 ng/mL and measured for [3H]TdR (tritium-thymidine) uptake (percent of control); type: functional; in short: as §3
Homo sapiens [9] = organism: Homo sapiens; experiment: Lymphocyte Proliferation Stimulatory effect on human umbilical cord blood at 10 ng/mL and measured for [3H]TdR (tritium-thymidine) uptake (percent of control); type: functional; in short: as §3
Mus musculus [10] = organism: Mus musculus; experiment: Lymphocyte Proliferation Stimulatory effect on allogenic MLR at a concentration of 100n g/mL; type: functional
In short: (§4)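 Responders were BALB/c spleen cells and stimulators were C57BL/6 spleen cells pretreated with MMC (50 μg/mL, 30 min). Both were plated at 1 × 10^5 cells in 10% FCS RPMI 1640, with compounds added at plating. Culture was at 37 °C in 5% CO2 for 2–3 days, then a 6 h [3H]TdR pulse with scintillation counting. Run in triplicate.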

Mus musculus [11] = organism: Mus musculus; experiment: Lymphocyte Proliferation Stimulatory effect on allogenic MLR at a concentration of 10 ng/mL; type: functional; in short: as §4
Mus musculus [12] = organism: Mus musculus; experiment: Lymphocyte Proliferation Stimulatory effect on allogenic MLR at a concentration of 1 ng/mL; type: functional; in short: as §4
Mus musculus [13] = organism: Mus musculus; experiment: Lymphocyte Proliferation Stimulatory effect on mouse spleen cell at a concentration of 100n g/mL; type: functional; in short: as §2
Mus musculus [14] = organism: Mus musculus; experiment: Lymphocyte Proliferation Stimulatory effect on mouse spleen cell at a concentration of 10 ng/mL; type: functional; in short: as §2
Mus musculus [15] = organism: Mus musculus; experiment: Lymphocyte Proliferation Stimulatory effect on mouse spleen cell at a concentration of 1 ng/mL; type: functional; in short: as §2

| Structure (SMILES) | Tumor growth inhibition ratio (max TGIR) (B16 [1]) [%] | Control (B16 [2]) [%] | Control (B16 [3]) [%] | Control (Mus musculus [4]) [%] | Control (Mus musculus [5]) [%] | Control (Mus musculus [6]) [%] | Control (Homo sapiens [7]) [%] | Control (Homo sapiens [8]) [%] | Control (Homo sapiens [9]) [%] | [3H] TdR uptake (Mus musculus [10]) [c.p.m.] | [3H] TdR uptake (Mus musculus [11]) [c.p.m.] | [3H] TdR uptake (Mus musculus [12]) [c.p.m.] | [3H] TdR uptake (Mus musculus [13]) [c.p.m.] | [3H] TdR uptake (Mus musculus [14]) [c.p.m.] | [3H] TdR uptake (Mus musculus [15]) [c.p.m.] |
| --- | --- | --- | --- | --- | --- | --- | --- | --- | --- | --- | --- | --- | --- | --- | --- |
| CCCCCCCCCCCCCCCCCC(=O)N[C@@H](CO[C@H]1O[C@@H](CO)[C@H](O)[C@H](O)[C@@H]1O)[C@H](O)CCCCCCCCCCCCCCC | 64.1 | 78.1 | 80.3 | 155 | 383 | 645 | – | – | – | – | – | – | – | – | – |
| CCCCCCCCCCCCCCC[C@@H](O)[C@H](CO[C@H]1O[C@@H](CO)[C@H](O)[C@H](O)[C@@H]1O)NC(=O)CCCCCCCCCCCCC | 64.1 | 54.2 | 84.4 | 249 | 1010 | 1664 | – | – | – | – | – | – | – | – | – |
| CCCCCCCCCCCCCCCCCCCCCCCC(=O)N[C@H](CCCCCCCCCCCCCCCC)CO[C@H]1O[C@@H](CO)[C@H](O)[C@H](O)[C@@H]1O | 80 | 40.7 | 91.4 | 90 | 100 | 147 | – | – | – | – | – | – | – | – | – |
| CCCCCCCCCCCCCCCCCCCCCCCC(=O)N[C@@H](CO[C@H]1O[C@@H](CO)[C@H](O)[C@H](O)[C@@H]1O)[C@H](O)CCCCCCCCCCCCCCC | 64 | 68.9 | 99.1 | 1115 | 1432 | 1494 | – | – | – | – | – | – | – | – | – |
| CCCCCCCCCCCCCCCCCCCCCC[C@@H](O)C(=O)N[C@@H](CO[C@H]1O[C@@H](CO)[C@H](O)[C@H](O)[C@@H]1O)[C@H](O)[C@H](O)CCCCCCCCCCC | 46.5 | 94.1 | 77.4 | 330 | 676 | 838 | – | – | – | – | – | – | – | – | – |
| CCCCCCCCCCCCCCCCCCCCCC[C@@H](O)C(=O)N[C@@H](CO[C@H]1O[C@@H](CO)[C@H](O)[C@H](O)[C@@H]1O)[C@H](O)[C@H](O)CCCCCCCCCCCCCC | 64 | 57.9 | 91.9 | 1060 | 1405 | 1552 | – | – | – | – | – | – | – | – | – |
| CCCCCCCCCCCCCCCCCCCCCC[C@@H](O)C(=O)N[C@@H](CO[C@H]1O[C@@H](CO)[C@H](O)[C@H](O)[C@@H]1O)[C@H](O)[C@H](O)CCCCCCC | 46.5 | 46.2 | 85.1 | 196 | 541 | 936 | – | – | – | – | – | – | – | – | – |
| CCCCCCCCCCCCCCCCCCCCCCCC[C@@H](O)C(=O)N[C@@H](CO[C@H]1O[C@@H](CO)[C@H](O)[C@H](O)[C@@H]1O)[C@H](O)[C@H](O)CCCCCCCCCCCCCCCC | 87.3 | 92.8 | 94.3 | 153 | 482 | 481 | – | – | – | – | – | – | – | – | – |
| CCCCCCCCCCCCCCCCCCCCCCCC[C@@H](O)C(=O)N[C@@H](CO[C@H]1O[C@@H](CO)[C@H](O)[C@H](O)[C@@H]1O)[C@H](O)CCCCCCCCCCCCCCC | – | – | – | – | – | – | 362 | 210 | 238 | – | – | – | – | – | – |
| CCCCCCCCCCCCCCCCCCCCCC(=O)N[C@@H](CO[C@H]1O[C@@H](CO)[C@H](O)[C@H](O)[C@@H]1O)[C@H](O)CCCCCCCCCCCCCCC | 39.4 | 56.9 | 85 | 378 | 992 | 875 | – | – | – | – | – | – | – | – | – |
| CCCCCCCCCCCCCCCCCCCC(=O)N[C@@H](CO[C@H]1O[C@@H](CO)[C@H](O)[C@H](O)[C@@H]1O)[C@H](O)CCCCCCCCCCCCCCC | 39.4 | 53.1 | 90.4 | 177 | 791 | 1009 | – | – | – | – | – | – | – | – | – |
| CCCCCCCCCCCCCCCCCCCCCC[C@@H](O)C(=O)N[C@@H](CO[C@H]1O[C@@H](CO)[C@H](O)[C@H](O)[C@@H]1O)[C@H](O)CCCCCCCCCCCCCCC | 70.7 | 81.3 | 98.5 | 397 | 898 | 872 | – | – | – | – | – | – | – | – | – |
| CCCCCCCCCCCCCCCCCCCCCCCC(=O)N[C@@H](CO[C@H]1O[C@@H](CO)[C@H](O)[C@H](O)[C@@H]1O)[C@H](O)[C@H](O)CCCCCCCCCCCCCC | 64.8 | 65 | 90.8 | 198 | 642 | 790 | – | – | – | – | – | – | – | – | – |
| CCCCCCCCCCCCCCCCCCCCCCCC[C@@H](O)C(=O)N[C@@H](CO[C@H]1O[C@@H](CO)[C@H](O)[C@H](O)[C@@H]1O)[C@H](O)[C@H](O)CCCCCCCCCCCCCCC | 87.3 | 72.3 | 97.1 | 221 | 488 | 673 | – | – | – | – | – | – | – | – | – |
| CCCCCCCCCCCCCCCCCCCCCC[C@@H](O)C(=O)N[C@@H](CO[C@H]1O[C@@H](CO)[C@H](O)[C@H](O)[C@@H]1O)[C@H](O)[C@H](O)CCCCCCCCCCCCC | 61.5 | 82.4 | 90.6 | 520 | 1491 | 1202 | – | – | – | – | – | – | – | – | – |
| CCCCCCCCCCCCCCCCCCCCCC[C@@H](O)C(=O)N[C@@H](CO[C@H]1O[C@@H](CO)[C@H](O)[C@H](O)[C@@H]1O)[C@H](O)[C@H](O)CCCCCCCCCCCC(C)C (stereo in doubt; form 1) | 61.5 | 86.8 | 94.6 | 282 | 524 | 879 | – | – | – | 31219 | 38668 | 29143 | 23968 | 20746 | 7935 |
| CCCCCCCCCCCCCCCCCCCCCC[C@@H](O)C(=O)N[C@@H](CO[C@H]1O[C@@H](CO)[C@H](O)[C@H](O)[C@@H]1O)[C@H](O)[C@H](O)CCCCCCCCCCCC(C)C (stereo in doubt; form 2) | – | – | – | – | – | – | – | – | – | 32240 | 36713 | 36022 | 24264 | 19985 | 8230 |

— ChEMBL document CHEMBL1128398, “Structure-activity relationship of alpha-galactosylceramides against B16-bearing mice” (1995)
